Screening data (PubChem BioAssay)
TRPC4 block: TRPC4 (mouse) channel inhibition; Q9QUQ5; HEK293 TRPC4beta/mu-opioid, DAMGO-evoked Fluo4 calcium flux; active compounds read low; B-score at 10 µM; 0.39% of 300,000 active; AID 2247;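 active = B-score over 3 SD under the library average, no early fluorescence shift, positive overall ratio signal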
Target sequence (Q9QUQ5 whole entry, looked up): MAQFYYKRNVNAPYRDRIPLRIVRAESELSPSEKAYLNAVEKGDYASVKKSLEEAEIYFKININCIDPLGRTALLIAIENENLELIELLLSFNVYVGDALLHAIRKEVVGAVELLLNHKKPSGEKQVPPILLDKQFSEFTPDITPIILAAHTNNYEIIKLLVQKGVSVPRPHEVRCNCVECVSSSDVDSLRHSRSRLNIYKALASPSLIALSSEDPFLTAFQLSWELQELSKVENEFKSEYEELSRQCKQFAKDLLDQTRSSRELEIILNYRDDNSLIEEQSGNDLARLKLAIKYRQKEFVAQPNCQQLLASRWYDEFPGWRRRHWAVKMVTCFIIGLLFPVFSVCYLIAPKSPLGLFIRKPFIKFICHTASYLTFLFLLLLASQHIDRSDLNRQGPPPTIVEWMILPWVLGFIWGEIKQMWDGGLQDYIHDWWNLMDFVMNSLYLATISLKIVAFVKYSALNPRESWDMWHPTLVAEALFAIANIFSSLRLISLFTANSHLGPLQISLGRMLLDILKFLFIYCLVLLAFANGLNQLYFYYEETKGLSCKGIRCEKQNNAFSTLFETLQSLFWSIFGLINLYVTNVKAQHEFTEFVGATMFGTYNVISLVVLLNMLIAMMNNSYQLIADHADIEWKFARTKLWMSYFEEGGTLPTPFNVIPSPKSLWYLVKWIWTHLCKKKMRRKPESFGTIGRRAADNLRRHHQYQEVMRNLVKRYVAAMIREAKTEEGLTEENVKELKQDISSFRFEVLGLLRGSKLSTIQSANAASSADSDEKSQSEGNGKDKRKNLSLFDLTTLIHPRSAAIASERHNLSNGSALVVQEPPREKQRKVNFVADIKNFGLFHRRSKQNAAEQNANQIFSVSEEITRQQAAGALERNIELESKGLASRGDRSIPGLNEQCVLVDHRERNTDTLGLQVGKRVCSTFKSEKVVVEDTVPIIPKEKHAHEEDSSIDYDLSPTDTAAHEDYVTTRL
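Material: HEK293 cells with stable TRPC4beta plus mu-opioid receptor expression / Probe or stimulus: DAMGO in two steps, submaximal then maximal / Compound: single concentration per test compound / Technique: kinetic Fluo4 fluorescence imaging of calcium influx / Read-out: per-well B score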
TRPC6 inh: blocks the mouse TRPC6 cation channel. 1.1% of 310,000 active. B-score at 10 µM. HEK293-TRPC6, membrane potential dye, ACh-evoked depolarization; active compounds read low. Q61143;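 active = B-score under library mean minus 3 SD, initial fluorescence not abnormally high, positive integrated signal ratio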;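 also: B-score derived from integrated fluorescence ratio over the kinetic read; more negative B-score means stronger inhibition of depolarization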
TRPC4 potent: TRPC4 (mouse) allosteric potentiation; 0.42% of 310,000 active; HEK293 TRPC4beta/mu-opioid, DAMGO EC20, Fluo-4 Ca2+ flux; active compounds read high; AID 2227; B-score at 10 µM; Q9QUQ5;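 active = B-score of calcium response area above 5 SD of library B-scores, with initial fluorescence ratio within 5 SD of library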;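 also: B-score of integrated fluorescence ratio over time as area under calcium response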
TRPC4 act: opens the mouse TRPC4 cation channel | AID 2237 | HEK293 TRPC4beta/mu-opioid, Fluo4 calcium fluorescence; active compounds read high | B-score at 10 µM | Q9QUQ5 | 0.49% of 310,000 active;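 active = B-score above 5 SD of library B-scores, and initial fluorescence ratio not above library mean plus 5 SD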;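 also: positive B-score marks a calcium rise read as TRPC4 activation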
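Assay system: HEK293 stable line with TRPC4beta plus mu-opioid receptor; schedule: 45 min room-temperature Fluo4 loading, 110 s read; technique: kinetic Fluo4 calcium fluorescence; evaluation: integrated baseline-normalised fluorescence ratio, converted to per-well B score; controls: buffer (low) and maximal DAMGO (high)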
TRPC6 activator: mouse TRPC6 channel activation | B-score at 10 µM | HEK293-TRPC6 membrane potential dye fluorescence; active compounds read high | 0.13% of 310,000 active | AID 2550;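 active = B-score of the integrated fluorescence ratio above library mean plus 3 SD, and starting fluorescence ratio within library mean plus 5 SD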;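 also: higher score means more depolarization so channel activation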
TRPC4 sel inh 2: mouse TRPC4 off-target activity of TRPC6 inhibitors, second screen | shares compounds with TRPC6 inh | HEK293 TRPC4/MOR, membrane potential dye fluorescence; channel activated by saturating DAMGO dose | inhibition, % at 10 µM | 42% of 920 active | AID 2776;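 active = compounds whose fluorescence signal differed from control wells by over 3 SD, either direction, in both duplicate plates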
TRPC4 spec: mouse TRPC4 off-target activity of TRPC6 inhibitors; activity change, negative = inhibition, % at 10 µM; HEK293 TRPC4/mu-opioid, membrane potential fluorescence; AID 2777; shares compounds with TRPC6 inh; 61% of 920 active;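 active = rise or fall in signal beyond 3 SD of buffer-only wells in both replicate plates, either sign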;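 also: integrated kinetic ratio of fluorescence range over baseline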
HEK293 MPD ctr 2-1: second counter-screen for TRPC6 inhibitors: parental HEK293 cells; shares compounds with TRPC6 inh; parental HEK293 membrane potential dye fluorescence; maximal acetylcholine challenge after compound addition; signal change vs control, % at 10 µM; 31% of 920 active;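 active = membrane potential signal moving either way by over 3 SD of the maximum-effect control, in both duplicate plates, meaning non-specific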
HEK293 MPD ctr-1: counter-screen for TRPC6 inhibitors: effect in parental HEK293 cells; membrane potential signal change, % at 10 µM; shares compounds with TRPC6 inh; parental HEK293 membrane potential dye fluorescence; 60% of 920 active;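 active = membrane potential signal shifting up or down by more than 3 SD of buffer-only wells, on both duplicate plates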
HEK293 MPD ctr-2: counter-screen for TRPC6 modulators: effect in parental HEK293 cells. AID 488924. membrane potential signal change, % at 10 µM. 51% of 2,400 active. membrane potential dye fluorescence. shares compounds with TRPC6 inh;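 active = membrane potential signal moves up or down beyond 5 SD from buffer-only wells, on both duplicate plates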
HEK293 MPD ctr 2-2: parental HEK293 nonspecific activity of TRPC6 modulators, second screen; shares compounds with TRPC6 inh; membrane potential dye fluorescence; after compound, maximal acetylcholine stimulation; inhibition, % at 10 µM; 14% of 2,400 active; AID 488926;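 active = membrane potential signal drops by more than 5 SD from the mean control signal, in both duplicate plates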;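 also: plate controls were acetylcholine ECmax control wells for no effect and buffer only wells for full effect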
TRPC4/MOR mod: tests whether TRPC6 modulators also affect mouse TRPC4; shares compounds with TRPC6 inh; HEK293 TRPC4/mu-opioid, membrane potential fluorescence; percent change from control (negative = decrease, positive = increase), % at 10 µM; 69% of 2,400 active; AID 488927;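 active = membrane potential signal moved up or down beyond 5 SD of buffer control wells, in both duplicate plates, actives on both sides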;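 also: plate controls were assay buffer wells for no effect and DAMGO maximal-effect wells for full effect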
TRPC4/MOR inh 2: second selectivity test of TRPC6 modulators against mouse TRPC4; shares compounds with TRPC6 inh; HEK293 TRPC4/mu-opioid, membrane potential dye fluorescence; stimulated with maximal-effect DAMGO; inhibition, % at 10 µM; 55% of 2,400 active; AID 488928;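 active = drop in membrane potential signal beyond 5 SD of the control wells in both duplicate plates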;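 also: TRPC4 counter screen for TRPC6 hits run under conditions tuned for TRPC6 not TRPC4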
TRPC6 inh conf: confirmation of mouse TRPC6 inhibitors; shares compounds with TRPC6 inh; HEK293-TRPC6, membrane potential dye, ACh-evoked depolarization; inhibition, % at 10 µM; 43% of 3,300 active;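 active = fluorescence ratio falls more than 5 SD below the full-stimulation control mean, in both duplicate runs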;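 also: integrated fluorescence ratio of peak minus minimum over baseline after agonist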
TRPC6 act conf: mouse TRPC6 activator confirmation | shares compounds with TRPC6 inh | 11% of 2,800 active | HEK293-TRPC6 membrane potential dye fluorescence, FDSS | activation, % at 10 µM;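 active = ratio signal rise beyond 5 SD above unstimulated control wells' mean, seen in both duplicate runs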;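 also: plate controls were buffer EC0 wells for no effect and acetylcholine ECmax response for full effect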
An asterisk follows results filed as active. This is a sample that favours compounds with a hit; in the whole collection about 2.3% have one here.

Results for COc1ccccc1OCC(=O)NCCS(=O)(=O)N1CCN(c2ccccc2)CC1 ?
TRPC4 block: inactive; TRPC6 inh: -7.5*; TRPC4 potent: inactive; TRPC4 act: inactive; TRPC6 activator: inactive; TRPC4 sel inh 2: inactive; TRPC4 spec: inactive; HEK293 MPD ctr 2-1: inactive; HEK293 MPD ctr-1: inactive; TRPC6 inh conf: inactive; TRPC6 act conf: inactive

Results for O=C(NCCCN1CCOCC1)C(=O)N/N=C/c1ccc2c(c1)OCO2 ?
TRPC4 block: inactive; TRPC6 inh: -8.3*; TRPC4 potent: inactive; TRPC4 act: inactive; TRPC6 activator: inactive; TRPC4 sel inh 2: inactive; TRPC4 spec: inactive; HEK293 MPD ctr 2-1: inactive; HEK293 MPD ctr-1: inactive; TRPC6 inh conf: inactive; TRPC6 act conf: inactive

How did COc1ccc(Nc2nc(N3CCCCC3)c3ccccc3n2)cc1 do in these assays?
TRPC4 block: inactive; TRPC6 inh: -7.5*; TRPC4 potent: inactive; TRPC4 act: inactive; TRPC6 activator: inactive; TRPC4 sel inh 2: inactive; TRPC4 spec: inactive; HEK293 MPD ctr 2-1: inactive; HEK293 MPD ctr-1: inactive; TRPC6 inh conf: inactive; TRPC6 act conf: inactive

Results for COC(=O)c1[nH]c2ccc(Br)cc2c1NC(=O)CN1CCCc2ccccc21 ?
TRPC4 block: inactive; TRPC6 inh: inactive; TRPC4 potent: inactive; TRPC4 act: inactive; TRPC6 activator: inactive

Results for CCN(CC)CCNc1c2c(c(C#N)c3nc4ccccc4n13)CCCC2 ?
TRPC4 block: inactive; TRPC6 inh: -5.1*; TRPC4 potent: inactive; TRPC4 act: inactive; TRPC6 activator: inactive; HEK293 MPD ctr-2: inactive; HEK293 MPD ctr 2-2: inactive; TRPC4/MOR mod: -18%*; TRPC4/MOR inh 2: 36%*; TRPC6 inh conf: 42%*; TRPC6 act conf: inactive

Results for CCOC(=O)c1c[nH]c2c(C)ccc(Cl)c2c1=O ?
TRPC4 block: inactive; TRPC6 inh: -7.6*; TRPC4 potent: inactive; TRPC4 act: inactive; TRPC6 activator: inactive; HEK293 MPD ctr-2: -303%*; HEK293 MPD ctr 2-2: inactive; TRPC4/MOR mod: -42%*; TRPC4/MOR inh 2: 53%*; TRPC6 inh conf: 60%*; TRPC6 act conf: inactive

Results for CC1Cc2ccccc2N1S(=O)(=O)c1cccc(C(=O)N2CCN(c3ncccn3)CC2)c1 (stereo not given) ?
TRPC4 block: inactive; TRPC6 inh: inactive; TRPC4 potent: inactive; TRPC4 act: inactive; TRPC6 activator: 21*; HEK293 MPD ctr-2: 130%*; HEK293 MPD ctr 2-2: inactive; TRPC4/MOR mod: 86%*; TRPC4/MOR inh 2: 86%*; TRPC6 act conf: 174%*

Results for Nc1nnc(-c2ccc(Cl)c([N+](=O)[O-])c2)s1 ?
TRPC4 block: inactive; TRPC6 inh: inactive; TRPC4 potent: inactive; TRPC4 act: inactive; TRPC6 activator: inactive

Results for COc1ccc(OC)c(CN2CCN(C(=O)c3ccc(F)cc3)CC2)c1 ?
TRPC4 block: inactive; TRPC6 inh: inactive; TRPC4 potent: inactive; TRPC4 act: inactive; TRPC6 activator: inactive

Results for CCCn1c(=N)c(C#N)cc2c(=O)n3ccccc3nc21 ?
TRPC4 block: inactive; TRPC6 inh: -8.3*; TRPC4 potent: inactive; TRPC4 act: inactive; TRPC6 activator: inactive; HEK293 MPD ctr-2: -260%*; HEK293 MPD ctr 2-2: inactive; TRPC4/MOR mod: -44%*; TRPC4/MOR inh 2: 44%*; TRPC6 inh conf: 38%*; TRPC6 act conf: inactive

How did O=C(NCC1CCCO1)c1ccc[nH]1 (stereo not given) do in these assays?
TRPC4 block: inactive; TRPC6 inh: inactive; TRPC4 potent: inactive; TRPC4 act: inactive; TRPC6 activator: inactive

Results for Cc1cccc(N2CCN(C(=O)c3ccc4c(c3)c(C)c(C)n4C)CC2C)c1 (stereo not given) ?
TRPC4 block: inactive; TRPC6 inh: -5.1*; TRPC4 potent: inactive; TRPC4 act: inactive; TRPC6 activator: inactive; HEK293 MPD ctr-2: inactive; HEK293 MPD ctr 2-2: inactive; TRPC4/MOR mod: inactive; TRPC4/MOR inh 2: inactive; TRPC6 inh conf: inactive; TRPC6 act conf: inactive

Results for COC(=O)c1cccc2c1-c1ccccc1/C2=N\NC(N)=O ?
TRPC4 block: inactive; TRPC6 inh: inactive; TRPC4 potent: inactive; TRPC4 act: inactive; TRPC6 activator: inactive

How did CCNc1ccc2noc3c2c1C(=O)c1ccccc1-3 do in these assays?
TRPC4 block: inactive; TRPC6 inh: -5.8*; TRPC4 potent: inactive; TRPC4 act: inactive; TRPC6 activator: inactive; HEK293 MPD ctr-2: 231%*; HEK293 MPD ctr 2-2: 108%*; TRPC4/MOR mod: -282%*; TRPC4/MOR inh 2: 144%*; TRPC6 inh conf: 70%*; TRPC6 act conf: inactive

What do the screens show for `CC1CN(C)CCC1OC(=O)c1ccccc1` (stereo not given)?
TRPC4 block: inactive; TRPC6 inh: inactive; TRPC4 potent: inactive; TRPC4 act: inactive; TRPC6 activator: inactive
